{"data": "Measurements of several laboratories", "target": "Serine/threonine-protein kinase TAO3 (TAOK3, Homo sapiens, UniProt Q9H2K8)", "Residues used in one study (Q9H2K8 1-898)": "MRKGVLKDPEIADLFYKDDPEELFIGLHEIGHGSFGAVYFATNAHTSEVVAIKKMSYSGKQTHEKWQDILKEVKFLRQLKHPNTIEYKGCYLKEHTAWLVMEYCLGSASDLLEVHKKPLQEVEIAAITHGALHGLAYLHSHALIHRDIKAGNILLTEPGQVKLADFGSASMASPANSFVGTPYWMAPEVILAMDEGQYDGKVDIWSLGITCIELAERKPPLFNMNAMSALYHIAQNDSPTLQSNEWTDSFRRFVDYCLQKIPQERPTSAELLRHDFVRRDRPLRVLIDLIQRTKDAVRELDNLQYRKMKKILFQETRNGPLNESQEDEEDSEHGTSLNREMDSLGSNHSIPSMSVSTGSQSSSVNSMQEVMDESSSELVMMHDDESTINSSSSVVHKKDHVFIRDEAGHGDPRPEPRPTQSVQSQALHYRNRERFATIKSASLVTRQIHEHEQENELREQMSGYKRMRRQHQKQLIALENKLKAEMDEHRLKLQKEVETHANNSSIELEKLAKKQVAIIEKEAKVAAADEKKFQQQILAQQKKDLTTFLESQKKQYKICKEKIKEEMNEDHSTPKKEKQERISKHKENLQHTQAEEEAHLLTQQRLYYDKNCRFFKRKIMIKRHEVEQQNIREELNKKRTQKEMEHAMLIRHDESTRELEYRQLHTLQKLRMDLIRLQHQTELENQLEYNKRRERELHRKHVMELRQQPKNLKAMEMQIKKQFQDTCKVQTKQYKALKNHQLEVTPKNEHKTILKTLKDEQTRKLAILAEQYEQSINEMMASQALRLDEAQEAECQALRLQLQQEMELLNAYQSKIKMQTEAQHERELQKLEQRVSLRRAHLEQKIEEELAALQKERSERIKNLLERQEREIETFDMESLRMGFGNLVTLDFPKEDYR", "note": "Protocols differ between the studies behind these lines."}
{"SMILES": "O=c1[nH]c2ccccc2n1C1CCN(Cc2ccc(-c3[nH]c4cc5ncnc5cc4nc3-c3ccccc3)cc2)CC1", "effect on": "cell-free assay", "tested at": "0.5 µM", "measurement": "remaining signal", "result": "111%"}
{"SMILES": "Cc1nn(C)cc1-c1nc2c(N3CCN(Cc4ccc(Cl)cc4)CC3)c(Cl)cnc2[nH]1", "effect on": "binding", "technique": "competition with immobilised ligand", "tested at": "1 µM", "measurement": "remaining binding", "result": "87%"}
{"SMILES": "Cn1cc(-c2cccc(N3CCc4c(sc5c4CC(C)(C)C5)C3=O)c2CO)cc(Nc2ccncn2)c1=O", "effect on": "enzyme activity", "mode": "inhibitor", "tested at": "1 µM", "measurement": "inhibition", "result": "1%"}
{"SMILES": "CC(C)(C)c1cc(C=C(C#N)C#N)cc(Br)c1O", "effect on": "enzyme activity", "mode": "inhibitor", "tested at": "0.5 µM", "measurement": "remaining activity", "result": "122%"}
{"SMILES": "N#CC1(c2ccccn2)CCN(Cc2cc(C(=O)O)c(=O)n3ccccc23)CC1", "effect on": "cell-free assay", "technique": "competition with immobilised ligand", "tested at": "1 µM", "measurement": "remaining binding", "result": "78%"}
{"SMILES": "COc1ncccc1-c1cnn2ccc(N3CCN(C(=O)OC(C)C)CC3)nc12", "effect on": "binding", "technique": "competition with immobilised ligand", "tested at": "1 µM", "measurement": "remaining binding", "result": "75%"}
{"SMILES": "Cn1cc(-c2cc(F)cc(N3CCn4c(cc5c4CCCC5)C3=O)c2CO)cc(Nc2ccc(N3CCN(C4COC4)CC3)cn2)c1=O", "effect on": "enzyme activity", "mode": "inhibitor", "tested at": "0.1 µM", "measurement": "inhibition", "result": "-6%"}
{"SMILES": "Cn1cncc1[C@](O)(COc1ccc(C#N)cc1-c1ccc(OC(F)(F)F)cc1)c1ccc(C#N)cc1", "effect on": "cell-free assay", "technique": "competition with immobilised ligand", "tested at": "1 µM", "measurement": "remaining binding", "result": "87%"}
{"SMILES": "Nc1ncc(-c2nc(N3CCOCC3)nc(N3CCOCC3)n2)c(C(F)F)n1", "effect on": "binding", "technique": "competition with immobilised ligand", "tested at": "10 µM", "measurement": "remaining binding", "result": "70%"}
